For one series, the target named is Cannabinoid receptor 1 (Homo sapiens, UniProt P21554). Put plainly: biochemical. Format: cell-based, HEK293.
The next series has as its target Cannabinoid receptor 2 (Homo sapiens, UniProt P34972). Description: Displacement of [3H]CP-55940 from human recombinant CB2 receptor expressed in HEK293 cells. The format is cell-based. (Displacement assays read how much labelled ligand stays bound in the presence of the test substance.)
Another series is filed under the species Homo sapiens. Description: Selectivity for human CB2 over human CB1.
Series [1] relates to Mus musculus. Description: Antinociceptive activity in Swiss Albino mouse assessed as licking latency time at 30 mg/kg, po after 30 mins by hot plate test. The format is functional. The method in brief:
(§1)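 Mice held at 22 ± 1 °C on a 12 h light/dark cycle and given oral doses in CMC vehicle. In the hot-plate test the container was kept at 52.5 ± 0.1 °C and the endpoint was licking of the fore or hind paws, timed before dosing and after it. Pretest scorers below 12 s or above 18 s were rejected. Cut-off 45 s. AM630 0.6 mg/kg po given simultaneously. Mean ± SEM, ANOVA with Fisher PLSD, P<0.05.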

In series [2] the test system is Mus musculus. Put plainly: Antinociceptive activity in Swiss Albino mouse assessed as licking latency time at 50 mg/kg, po in presence of CB2 antagonist AM630 after 30 mins. The format is functional. In a few lines:
as §1

The subject of series [3] is Mus musculus. Put plainly: Effect on motor coordination in Swiss Albino mouse at 50 mg/kg, po after 45 mins by rotarod test. The format is organism-based. The arrangement: dose 50 mg/kg, route oral. Particulars: in vivo, 0.75 h. In a few lines:
(§2)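 Mice were dosed orally in CMC vehicle and tested on a rotarod with a 3 cm diameter non-slip rotating rod, counting falls before dosing and at 15, 30 and 45 min after. Pretest scorers below 3 or above 6 falls were rejected. Ten mice per group. Mean ± SEM, ANOVA with Fisher PLSD, P<0.05.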
(In general: In the rotarod test animals must keep their balance on a rotating rod.)

Series [4] deals with Mus musculus. Description: Antinociceptive activity in Swiss Albino mouse assessed as licking latency time at 50 mg/kg, po after 45 mins by hot plate test. The format is functional. In a few lines:
as §1

For series [5], the system named is Mus musculus. Put plainly: Effect on Swiss Albino mouse assessed as licking latency time at 0.06 mg/kg, po after 15 mins by hot plate test. The format is functional. (Thermal pain tests record how soon the animal reacts.)
In series [6] the test system is Mus musculus. Put plainly: Effect on motor coordination in Swiss Albino mouse at 50 mg/kg, po after 15 mins by rotarod test. Particulars: in vivo, 0.25 h. The arrangement: dose 50 mg/kg, route oral. The format is organism-based. The method in brief:
as §2

The test system of series [7] is Mus musculus. Description: Antinociceptive activity in Swiss Albino mouse assessed as licking latency time at 50 mg/kg, po after 15 mins by hot plate test. Format: functional. In a few lines: as §1
In series [8] the test system is Mus musculus. Description: Antinociceptive activity in Swiss Albino mouse assessed as licking latency time at 10 mg/kg, po after 45 mins by hot plate test. Format: functional. The method in brief:
as §1

For series [9], the system named is Mus musculus. Description: Antinociceptive activity in Swiss Albino mouse assessed as licking latency time at 50 mg/kg, po after 30 mins by hot plate test. The format is functional. The method in brief:
as §1

Series [10] concerns Mus musculus. Put plainly: Effect on motor coordination in Swiss Albino mouse at 50 mg/kg, po after 30 mins by rotarod test. Format: organism-based. The arrangement: dose 50 mg/kg, route oral. The following applies: in vivo, 0.5 h. In a few lines: as §2
The subject of series [11] is Mus musculus. Put plainly: Antinociceptive activity in Swiss Albino mouse assessed as licking latency time at 10 mg/kg, po after 15 mins by hot plate test. Format: functional. In a few lines: as §1
Series [12] relates to Mus musculus. Description: Antinociceptive activity in Swiss Albino mouse assessed as licking latency time at 50 mg/kg, po in presence of CB2 antagonist AM630 after 45 mins. Format: functional. The method in brief:
as §1

In series [13] the test system is Mus musculus. Description: Antinociceptive activity in Swiss Albino mouse assessed as licking latency time at 30 mg/kg, po after 15 mins by hot plate test. The format is functional. In a few lines:
as §1

Series [14] deals with Mus musculus. Description: Antinociceptive activity in Swiss Albino mouse assessed as licking latency time at 50 mg/kg, po in presence of CB2 antagonist AM630 after 15 mins. Format: functional. In a few lines: as §1
In series [15] the test system is Mus musculus. Put plainly: Effect on Swiss Albino mouse assessed as licking latency time at 0.06 mg/kg, po after 45 mins by hot plate test. Format: functional.
The test system of series [16] is Mus musculus. Description: Antinociceptive activity in Swiss Albino mouse assessed as licking latency time at 10 mg/kg, po after 30 mins by hot plate test. The format is functional. The method in brief: as §1
Series [17] relates to Mus musculus. Description: Effect on Swiss Albino mouse assessed as licking latency time at 0.06 mg/kg, po after 30 mins by hot plate test. The format is functional.
In series [18] the test system is Mus musculus. Put plainly: Antinociceptive activity in Swiss Albino mouse assessed as licking latency time at 30 mg/kg, po after 45 mins by hot plate test. Format: functional. The method in brief:
as §1

The structures appear in SMILES notation. A value given as a limit tells only on which side of the number the result lay.

Sequence of Cannabinoid receptor 2 (P34972 whole entry): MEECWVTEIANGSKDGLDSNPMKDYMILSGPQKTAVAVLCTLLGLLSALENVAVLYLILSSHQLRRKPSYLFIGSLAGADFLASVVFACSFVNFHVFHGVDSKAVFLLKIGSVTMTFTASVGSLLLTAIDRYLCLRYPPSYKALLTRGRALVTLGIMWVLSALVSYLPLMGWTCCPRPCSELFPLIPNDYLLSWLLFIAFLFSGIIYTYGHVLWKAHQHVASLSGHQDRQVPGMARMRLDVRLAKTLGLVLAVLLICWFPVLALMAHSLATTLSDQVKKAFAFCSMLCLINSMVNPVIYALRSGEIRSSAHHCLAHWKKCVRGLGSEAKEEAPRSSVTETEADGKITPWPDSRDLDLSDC
Sequence of Cannabinoid receptor 1 (P21554 whole entry): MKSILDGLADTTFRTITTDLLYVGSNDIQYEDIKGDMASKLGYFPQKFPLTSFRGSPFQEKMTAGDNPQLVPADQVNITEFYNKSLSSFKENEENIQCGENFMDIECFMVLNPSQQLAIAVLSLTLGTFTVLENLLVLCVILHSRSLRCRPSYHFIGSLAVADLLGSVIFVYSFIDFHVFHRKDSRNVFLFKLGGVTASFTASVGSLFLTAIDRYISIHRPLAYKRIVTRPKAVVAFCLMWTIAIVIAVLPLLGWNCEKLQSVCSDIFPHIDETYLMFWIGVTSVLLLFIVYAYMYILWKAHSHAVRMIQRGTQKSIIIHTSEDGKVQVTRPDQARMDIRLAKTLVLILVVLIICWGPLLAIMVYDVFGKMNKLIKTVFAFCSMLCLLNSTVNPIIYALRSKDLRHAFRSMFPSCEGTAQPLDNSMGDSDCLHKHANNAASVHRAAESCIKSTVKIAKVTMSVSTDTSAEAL

On to `O=C(NC1CCCCCC1)c1cn(CCN2CCOCC2)c2ccccc2c1=O`, for which the inhibition constant (Ki) (in general, a dissociation constant, usually derived from enzyme kinetics or from competition with a known ligand) is 290 nM at Cannabinoid receptor 1 and 28 nM at Cannabinoid receptor 2. In addition, the Ratio Ki in the series listed under Homo sapiens was found to be 10.3.

In the case of `COc1ccc2c(=O)c(C(=O)NC3CCCCC3)cn(CCN3CCOCC3)c2c1`, the Ki at Cannabinoid receptor 1 came out at 2920 nM; on Cannabinoid receptor 2 it was 79 nM. Also, the Ratio Ki in the series listed under Homo sapiens turned out to be 37.

As for `COc1ccc(C(=O)c2c(C)n(CCN3CCOCC3)c3cc(I)ccc23)cc1`, the inhibition constant Ki at Cannabinoid receptor 2 came to 36 nM.

Turning to `O=c1c2cn(Cc3ccccc3)c3ccccc3c-2nn1C1CCCCC1`, the Ki at Cannabinoid receptor 1 came out at 620 nM; on Cannabinoid receptor 2, 790 nM. Also, in the series filed under Homo sapiens, the Ratio Ki was 0.78.

Take `Nc1ccc2c(=O)cc(C(=O)NC3CCCCC3)n(Cc3ccccc3)c2n1`: the Ki at Cannabinoid receptor 1 turned out to be 5600 nM; at Cannabinoid receptor 2, 7900 nM. In addition, the Ratio Ki in the series listed under Homo sapiens turned out to be 0.71.

For `CCCCCCC(C)(C)c1cc(O)c2c(c1)OC(C)(C)[C@@H]1CC=C(CO)C[C@@H]21`, at Cannabinoid receptor 1, the inhibitory constant (Ki) was 0.18 nM.

Regarding `CCCCC/C=C\C/C=C\C/C=C\C/C=C\CCCC(=O)NCCCl`, the results for the inhibition constant (Ki) at Cannabinoid receptor 1 and at Cannabinoid receptor 2 were 5.3 nM and 95 nM, respectively. Moreover, the Ratio Ki in the series filed under Homo sapiens is 0.06.

Take `O=c1c2cn(CCN3CCOCC3)c3ccccc3c-2nn1C1CCCCC1`: the figures for the Ki at Cannabinoid receptor 1 and on Cannabinoid receptor 2 were more than 5600 nM and more than 7900 nM, respectively.

Take `O=c1c2cn(CCN3CCOCC3)c3ccccc3c-2nn1-c1ccccc1`: the figures for the Ki at Cannabinoid receptor 1 and at Cannabinoid receptor 2 were 2800 nM and 2280 nM, respectively. The Ratio Ki in the series listed under Homo sapiens is 1.2.

On to `O=C(NC1CCCCCC1)c1cn(Cc2ccccc2)c2ccccc2c1=O`, for which the values for the inhibition constant (Ki) on Cannabinoid receptor 1 and at Cannabinoid receptor 2 were 17 nM and 6.4 nM, respectively. Also, the Ratio Ki in the series listed under Homo sapiens came out at 2.6.

`COc1ccc2c(=O)c(C(=O)NC3CCCCC3)cn(Cc3ccccc3)c2c1`: the Ki at Cannabinoid receptor 2 came out at 79 nM.

As for `COc1ccc2c(=O)c(C(=O)NC3CCCCC3)cn(Cc3ccccc3)c2n1`, the Activity with Mus musculus [1] was determined as 19.5 s; in the series with Mus musculus [2] it was 19.2 s; in the series with Mus musculus [3], 0.2; in the series on Mus musculus [4], 18.2 s; with Mus musculus [5], 16.6 s; with Mus musculus [6] it was 0.7. Moreover, the Activity with Mus musculus [7] came to 19.2 s; in the series on Mus musculus [8], 16.7 s; in the series with Mus musculus [9], 22.5 s; in the series with Mus musculus [10] it was 0.2; with Mus musculus [11], 17.1 s; in the series on Mus musculus [12] it was 17.6 s. Further, the Activity was found to be 16.6 s with Mus musculus [13]; 18.1 s in the series on Mus musculus [14]; 16.3 s in the series on Mus musculus [15]; 18.5 s in the series with Mus musculus [16]; 18 s in the series on Mus musculus [17]; 17.4 s with Mus musculus [18]. In addition, the Ki at Cannabinoid receptor 1 is 560 nM; on Cannabinoid receptor 2, 11 nM. Further, in the series listed under Homo sapiens, the Ratio Ki amounted to 51.

For `CN(C)c1ccc2c(=O)c(C(=O)NC3CCCCC3)cn(CCN3CCOCC3)c2n1`, the Ki at Cannabinoid receptor 1 is more than 5600 nM; on Cannabinoid receptor 2, 94 nM.

With `O=c1c2cn(Cc3ccccc3)c3cc(Cl)ccc3c-2nn1C1CCCCC1`, the Ki was found to be 560 nM at Cannabinoid receptor 1 and 1640 nM at Cannabinoid receptor 2. Moreover, the Ratio Ki in the series listed under Homo sapiens came to 0.34.

The record behind these values is ChEMBL document CHEMBL1140571, “New 1,8-naphthyridine and quinoline derivatives as CB2 selective agonists” (Bioorg Med Chem Lett, 2007).
